From paper PMC4844355 (Cellular and Molecular Gastroenterology and Hepatology, 2016)
In brackets after ≈: the same amount, converted by molar mass. Entries after “also recorded” stand apart in the source; their conditions may differ. Each block holds one compound with its values, some of them ahead of it.

What was measured:
human wild-type CFTR = human wild-type CFTR (Homo sapiens, UniProt P13569); test: Short-circuit current in FRT cells expressing wild-type human CFTR; assay type: cell-based
Procedure, shortened: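 FRT cells stably expressing wild-type human CFTR grown on porous filters. Basolateral membrane permeabilized with 250 μg/mL amphotericin B. Apical side given a Cl⁻ gradient (65 mmol/L NaCl replaced by Na gluconate, 2 mmol/L CaCl2) against HEPES-buffered basolateral saline, pH 7.3, 37°C. Forskolin, test compound, then CFTRinh-172 (10 μmol/L) added. Concentration dependence: mean ± SEM, n = 3 cultures.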

ΔF508-CFTR = ΔF508-CFTR (Homo sapiens, UniProt P13569, DEL508-508); test: Short-circuit current in FRT cells expressing ΔF508-CFTR; assay type: cell-based; details: FRT cells expressing ΔF508-CFTR after overnight incubation with corrector VX-809
Procedure, shortened: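 Short-circuit current in FRT cells expressing ΔF508-CFTR, pre-corrected with 3 μmol/L VX-809 at 37°C for 24 h. Responses recorded to added forskolin, test compound and VX-770, with CFTRinh-172 (10 μmol/L) where indicated. Traces representative of 3 experiments.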

cAMP = test: GloSensor luminescence cAMP assay in FRT null cells; assay type: cell-based, rat; details: 5 μmol/L, 10 minutes
Procedure, shortened: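 FRT null cells stably transfected with a GloSensor cAMP plasmid, grown to confluence and washed 3× in PBS. Incubated 10 min with 5 μmol/L test compound, without or with forskolin (100 nmol/L). cAMP read by luminescence. Positive controls: forskolin 100 nmol/L and 20 μmol/L, forskolin plus IBMX 100 μmol/L. Mean ± SEM, n = 4–8.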

[1] = tested on: loperamide-induced mouse model of constipation; test: Loperamide-induced constipation model in wild-type mice; assay type: in vivo; details: for Stool weight, pellet number and water content (3 hours): 10 mg/kg intraperitoneal, loperamide-treated wild-type mice; for Normalization of stool output as percent of the maximal CFTRact-J027 response: 0.5 mg/kg oral
Procedure, shortened: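 Female CD1 mice (8–10 wk) given loperamide 0.3 mg/kg IP. Test compound (0.1–10 mg/kg) or vehicle given IP at the same time, or orally 1 h before. Mice then housed singly in metabolic cages and stool collected for 3 h: total weight, pellet number, and water content after drying at 80°C for 24 h. Mean ± SEM; 6 mice per group, dose-response 4–6 per group.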

[2] = tested on: cystic fibrosis mice (ΔF508 homozygous); assay type: in vivo, mouse; details: loperamide model; cystic fibrosis mice lacking functional CFTR
Procedure, shortened: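 ΔF508-homozygous cystic fibrosis mice run in the same loperamide protocol as wild-type mice (0.3 mg/kg IP, test compound or vehicle). Stool collected for 3 h in metabolic cages; weight, pellet number, and water content measured after drying at 80°C for 24 h. 3–6 mice per group.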

[3] = tested on: loperamide-treated wild-type mice; test: Whole-gut transit time in loperamide-treated wild-type mice; assay type: in vivo, mouse; details: 10 mg/kg IP with loperamide at zero time
Procedure, shortened: (§1)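 Marker (200 μL; 5% Evans Blue, 5% gum Arabic) given by oral gavage at zero time. At the same time, loperamide (0.3 mg/kg) and test compound (10 mg/kg) or vehicle given IP, to wild-type or cystic fibrosis mice. Whole-gut transit time taken as the time the marker appears in stool.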

cystic fibrosis mice = test: Whole-gut transit time in cystic fibrosis mice; assay type: in vivo, mouse; details: 10 mg/kg IP
Procedure, shortened: as §1

[4] = tested on: isolated mouse ileum and colon strips; test: Ex vivo contractility of isolated intestinal strips; details: added alone or in the presence of 10 μmol/L loperamide
[5] = tested on: closed midjejunal loops in wild-type mice; test: Intestinal fluid secretion in closed midjejunal loops, wild-type mice; assay type: in vivo, mouse; details: 100 μg per loop, 90 minutes
Procedure, shortened: (§2)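 Mice fasted 24 h with 5% dextrose water only, then anaesthetised with isoflurane and kept at 36–38°C. Closed midjejunal loops (2–3 cm) tied off by sutures and injected with 100 μL vehicle or 100 μg test compound in vehicle. Incision closed and mice recovered. Loops removed at 90 min; loop weight/length taken as fluid secretion. 4 loops per group.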

[6] = tested on: closed midjejunal loops in cystic fibrosis mice; test: Intestinal fluid secretion in closed midjejunal loops, cystic fibrosis mice; assay type: in vivo, mouse; details: 100 μg per loop, 90 minutes
Procedure, shortened: as §2

[7] = tested on: closed midjejunal loops of cystic fibrosis mice; test: Intestinal fluid absorption in closed midjejunal loops, cystic fibrosis mice; assay type: in vivo, mouse; details: 100 μg per loop, 30 minutes
[8] = In vitro metabolic stability in mouse liver microsomes; assay type: in vitro ADME
Procedure, shortened: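 Test compound (5 μmol/L) incubated at 37°C for set times with mouse liver microsomes (1 mg protein/mL) in 100 mmol/L potassium phosphate with 1 mmol/L NADPH. Reaction chilled on ice and extracted with ice-cold ethyl acetate, then centrifuged. Supernatant dried, residue taken up in acetonitrile:water 3:1, and parent measured by LC-MS.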

[9] = Pharmacokinetics in mice after bolus IP or oral administration; assay type: in vivo, mouse
Procedure, shortened: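 Female CD1 mice dosed once with 10 mg/kg test compound in saline containing 5% DMSO and 10% Kolliphor HS 15, IP or orally. Blood taken by orbital puncture at 15, 30, 60, 150, 240 and 360 min, and plasma separated by centrifugation. Levels measured by LC-MS against calibration standards spiked into untreated mouse plasma. Mean ± SEM, 3 mice per group.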

FRT cells = test: In vitro cytotoxicity by Alamar Blue assay; assay type: cell-based, rat
Procedure, shortened: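 FRT cells exposed to 25 μmol/L test compound for 8 and 24 h, with viability read by Alamar Blue. Mean ± SEM, n = 3 cultures.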

[10] = 7-day oral toxicity study in mice; assay type: in vivo, mouse
Procedure, shortened: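 Mice received 10 mg/kg test compound or vehicle orally once daily for 7 days. One hour after the last dose, loperamide 0.3 mg/kg IP was given and stool was collected for 3 h. At 4 h after the last dose: complete blood count, serum chemistry, body weight and lung wet/dry weight ratio. Mean ± SEM, 5 mice per group.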

loperamide-treated mice = test: Efficacy in loperamide model after 7-day chronic oral administration; assay type: in vivo, mouse; details: 10 mg/kg orally for 7 days, loperamide 1 hour after final dose
Solubility limit = assay type: physicochemical
[11] = tested on: constipation-predominant irritable bowel syndrome patients; details: cited from earlier work
[12] = tested on: chronic constipation patients; details: placebo 0.9; cited from earlier work
[13] = 10 mg/kg orally once a day for 7 days
[14] = 10 mg/kg orally once per day for 7 days, mean ± SEM, 5 mice

CFTR activation at 3 μmol/L (human wild-type CFTR; FRT cells expressing wild-type CFTR, 3 μmol/L): nearly full activation
CFTR activation (short-circuit current) (human wild-type CFTR; FRT cells, wild-type CFTR, forskolin produced minimal further increase): fully activated CFTR
CFTR activation in the absence of forskolin (human wild-type CFTR; FRT cells, wild-type CFTR, no forskolin, data not shown): Little CFTR activation
Original compound remaining at 60 minutes ([8]; mouse liver microsomes, 60 minutes): 7%
half-life at 5 μmol/L ([8]; mouse, liver microsomes): ~21 min
half-life ([9]; female, CD1, mouse, serum, ip, 10 mg/kg): ~16 min
concentration at 30 minutes ([9]; female, CD1, mouse, serum, po, 10 mg/kg): 180 nM
Serum concentration at 150 minutes after IP administration ([9]; mice, 10 mg/kg IP, 150 minutes): undetectable
Blood levels after oral administration ([9]; mice, 10 mg/kg oral): less than 200 nmol/L
Serum concentration at other time points after oral administration ([9]; mice, 10 mg/kg oral, time points other than 30 minutes): undetectable
solubility (Solubility limit): ~25 µM (≈ 9.31 µg/mL)
Compound: Nc1ccc([N+](=O)[O-])cc1-c1nc2ccccc2n(Cc2ccccc2)c1=O [CFTRact-J027, 3-(2-amino-5-nitrophenyl)-1-benzylquinoxalin-2(1H)-one]
Potentiation of ΔF508-CFTR (ΔF508-CFTR): only a weak potentiator; also recorded: substantially less potent than ivacaftor
Cellular cAMP, compound added alone (cAMP): does not increase cellular cAMP
Cellular cAMP, compound added together with forskolin (cAMP; with forskolin): does not increase cAMP further
Stool weight, pellet number and water content (3 hours) [1]: normalized each of the stool parameters
Stool output and water content, oral administration ([1]; 10 mg/kg oral 1 hour before loperamide, loperamide-treated mice): effective in normalizing stool output and water content
Stool output and water content in control mice, oral administration ([1]; 10 mg/kg oral, control mice): no effect
Stool output or water content in control mice ([1]; intraperitoneal, control (non-loperamide-treated) mice): did not affect stool output or water content
50% effective dose, IP administration ([1]; loperamide model, intraperitoneal): 2 mg/kg
Stool output and water content in cystic fibrosis mice [2]: without effect
Whole-gut transit time [3]: normalized
Whole-gut transit time in cystic fibrosis mice (cystic fibrosis mice): no effect
Intestinal contraction [4]: no effect
Increase in loop weight/length ratio (fluid secretion) [5]: 140%
Loop fluid secretion in cystic fibrosis mice [6]: without effect
Intestinal fluid absorption [7]: did not affect intestinal fluid absorption
Oral bioavailability ([9]; mice, 10 mg/kg oral, 10 mg/kg): minimal bioavailability; also recorded: very low bioavailability
Non-cytotoxic concentration relative to EC50 for CFTR activation (FRT cells; 25 μmol/L versus EC50): more than 100 fold
Cytotoxicity (Alamar Blue) (FRT cells; 25 μmol/L, FRT cells, 8 and 24 hours): did not show cytotoxicity
Body weight [10, 13]: did not change body weight
Lung water content (lung wet/dry weight ratio) [10, 13]: normal lung water content
Major serum chemistry and blood parameters [10, 13]: did not affect the major serum chemistry and blood parameters
ALP level [10, 14]: 53 ± 2.5 U/L
ALT level [10, 14]: 44 ± 6 U/L
AST level [10, 14]: 105 ± 11 U/L
Albumin level [10, 14]: 2.9 ± 0.03 g/dL
BUN level [10, 14]: 18.4 ± 1.2 mg/dL
Bicarbonate level [10, 14]: 16 ± 1.7 mmol/L
CK level [10, 14]: 312 ± 62 U/L
Calcium level [10, 14]: 8.5 ± 0.04 mg/dL
Chloride level [10, 14]: 115 ± 1 mmol/L
Cholesterol level [10, 14]: 121 ± 6 mg/dL
Creatinine level [10, 14]: 0.2 ± 0 mg/dL
Globulin level [10, 14]: 2.2 ± 0.1 g/dL
Glucose level [10, 14]: 164 ± 6 mg/dL
Hemoglobin level [10, 14]: 12.8 ± 0.3 g/dL
Leukocyte level [10, 14]: 1.9 ± 0.5 10^3/μL
Phosphorus level [10, 14]: 6.8 ± 0.3 mg/dL
Potassium level [10, 14]: 4.4 ± 0.1 mmol/L
Sodium level [10, 14]: 151 ± 0.7 mmol/L
Thrombocyte level [10, 14]: 900 ± 48 10^3/μL
Total bilirubin level [10, 14]: 0.1 ± 0 mg/dL
Total protein level [10, 14]: 5.2 ± 0.1 g/dL
Stool output and water content after chronic administration (loperamide-treated mice): remained effective in normalizing stool output and water content

Compound: Cn1c(=O)c(-c2cc([N+](=O)[O-])ccc2N)nc2ccccc21 [inactive chemical analog of CFTRact-J027, 3-(2-amino-5-nitrophenyl)-1-(methyl)-2(1H)-quinoxalinone]
Stool weight, pellet number and water content (3 hours) [1]: not effective

Compound: CCCCC(F)(F)[C@@]1(O)CC[C@H]2[C@@H](CC(=O)[C@@H]2CCCCCCC(=O)O)O1 [lubiprostone, reference compound]
Normalization of stool output as percent of the maximal CFTRact-J027 response ([1]; loperamide-treated mice): 50%
Overall response rate [11]: approximately 13%

Compound: linaclotide [reference compound]
Normalization of stool output as percent of the maximal CFTRact-J027 response ([1]; loperamide-treated mice): 35%
CSBM per week [12]: ~2.5
